Laboratory results as given in ChEMBL document CHEMBL4270562, “Synthesis and evaluation of the cytotoxic activity of Furanaphthoquinones tethered to 1H-1,2,3-triazoles in Caco-2, Calu-3, MDA-MB231 cells” (Eur J Med Chem, 2018).

What was measured:
[1] = system: Calu-3; test: Cytotoxicity against human Calu3 cells assessed as cell viability at 5 uM after 48 hrs by MTT assay relative to control; format: functional; settings: Calu-3, 48 h, read-out: Activity
Procedure, shortened: (§1)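 Single-concentration screen at 5 μM. Cells were seeded at 32,000/well and pre-incubated 24 h at 37 °C, 5% CO2, then treated 48 h in 10% FBS DMEM or RPMI containing 0.5% DMSO. MTT (2.5 mg/mL solution, 3 h), formazan dissolved in DMSO, absorbance at 570/690 nm. Viability expressed as % of untreated cells, mean ± SD.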

[2] = system: MDA-MB-231; test: Cytotoxicity against human MDA-MB-231 cells assessed as cell viability at 5 uM after 48 hrs by MTT assay relative to control; format: functional; settings: MDA-MB-231, 48 h, read-out: Activity; procedure, shortened: as §1
[3] = Cytotoxicity against African green monkey Vero cells assessed as cell viability at 5 uM after 48 hrs by MTT assay relative to control; format: cell-based; settings: chlorocebus sabaeus, read-out: Activity; procedure, shortened: as §1
[4] = system: Caco-2; test: Cytotoxicity against human Caco2 cells assessed as cell viability at 5 uM after 48 hrs by MTT assay relative to control; format: functional; settings: Caco-2, 48 h, read-out: Activity; procedure, shortened: as §1
[5] = Cytotoxicity against African green monkey Vero cells assessed as cell viability after 48 hrs by MTT assay relative to control; format: cell-based; settings: chlorocebus sabaeus
Procedure, shortened: (§2)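 Cells seeded at 32,000/well, grown 24 h at 37 °C in 5% CO2, then exposed for 48 h to samples at 5 to 400 μM in 10% FBS DMEM or RPMI with 0.5% DMSO. Vehicle medium with 0.5% DMSO served as control. Viability was read by MTT reduction: MTT solution (2.5 mg/mL) in HBSS for 3 h, DMSO to dissolve formazan, absorbance at 570/690 nm. IC50 (tumour lines) and CC50 (Vero) were derived from survival relative to untreated cells, and SI was calculated from them.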

[6] = Effect on prothrombin time in human platelet poor plasma at 100 uM after 3 hrs; format: ADME, cell-free
Procedure, shortened: (§3)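 Citrated platelet-poor plasma tested with sample at 100 μM, vehicle DMSO ≤1%. Clotting times (PT, aPTT) were measured on a coagulation analyzer. DMSO 1% was the negative control and rivaroxaban 100 μM the positive anticoagulant control.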

[7] = Selectivity index, ratio of CC50 for African green monkey Vero cells to IC50 for human Caco2 cells; format: toxicity; settings: Vero cells (CC50) and Caco2 cells (IC50); procedure, shortened: as §2
[8] = system: Platelet; test: Inhibition of arachidonic acid-induced platelet aggregation in human platelet rich plasma at 100 uM preincubated for 2 mins followed by arachidonic acid addition and measured after 3 hrs by turbidimetric analysis; format: cell-based
Procedure, shortened: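 Fresh platelet-rich plasma pre-incubated 2 min at 37 °C with sample (100 μM) before arachidonic acid stimulation. Aggregation was followed turbidimetrically in a lumi-aggregometer. DMSO 1% was the negative control and acetylsalicylic acid 100 μM the positive control.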

[9] = Effect on activated thromboplastin time in human platelet poor plasma at 100 uM after 3 hrs; format: ADME, cell-free; procedure, shortened: as §3
[10] = system: Caco-2; test: Cytotoxicity against human Caco2 cells assessed as cell viability after 48 hrs by MTT assay relative to control; format: functional, cell-based; settings: Caco-2, 48 h; procedure, shortened: as §2

SMILES	viability at 5 µM [1]	viability at 5 µM [2]	viability at 48 h, 5 µM [3]	viability at 5 µM [4]	CC50 at 48 h [5]	Activity [6]	selectivity ratio [7]	Activity [8]	Activity [9]	IC50 [10]
COc1ccc(-n2cc(C3CC4=C(O3)C(=O)c3ccccc3C4=O)nn2)cc1 (stereo not given)	125%	99.6%	64.8%	81.8%	–	–	–	–	–	–
O=C1C2=C(OC(c3cn(-c4ccc(Cl)cc4)nn3)C2)C(=O)c2ccccc21 (stereo not given)	134%	103%	78.1%	82.1%	–	–	–	–	–	–
O=C1C(=O)c2ccccc2C2=C1CC(c1cn(-c3cc(Cl)ccc3Cl)nn1)O2 (stereo not given)	118%	82.1%	74.7%	78.1%	–	–	–	–	–	–
O=C1C2=C(OC(c3cn(-c4ccc(F)cc4)nn3)C2)C(=O)c2ccccc21 (stereo not given)	104%	97.9%	73%	77.3%	–	–	–	–	–	–
O=C1C(=O)c2ccccc2C2=C1CC(c1cn(-c3ccc(Cl)c(Cl)c3)nn1)O2 (stereo not given)	111%	90.2%	81%	94.4%	–	–	–	–	–	–
O=C1C2=C(OC(c3cn(-c4ccccc4)nn3)C2)C(=O)c2ccccc21 (stereo not given)	113%	109%	76.2%	88.3%	–	–	–	–	–	–
Cc1ccc(-n2cc(C3CC4=C(O3)c3ccccc3C(=O)C4=O)nn2)cc1 (stereo not given)	111%	90.7%	41.8%	33.3%	–	–	–	–	–	–
O=C1C(=O)c2ccccc2C2=C1CC(c1cn(-c3ccc(Cl)cc3)nn1)O2 (stereo not given)	122%	46.5%	59.3%	46.4%	–	–	–	–	–	–
O=C1C(=O)c2ccccc2C2=C1CC(c1cn(-c3ccc([N+](=O)[O-])cc3)nn1)O2 (stereo not given)	133%	99.2%	88.7%	86.9%	–	–	–	–	–	–
COc1ccc(-n2cc(C3CC4=C(O3)c3ccccc3C(=O)C4=O)nn2)cc1 (stereo not given)	113%	41.1%	34.1%	23%	–	–	–	–	–	–
O=C1C(=O)c2ccccc2C2=C1CC(c1cn(-c3ccc(F)cc3)nn1)O2 (stereo not given)	117%	41.5%	55.8%	37.9%	–	–	–	–	–	–
O=C1C2=C(OC(c3cn(-c4cc(Cl)ccc4Cl)nn3)C2)C(=O)c2ccccc21 (stereo not given)	139%	104%	90.4%	85.8%	–	–	–	–	–	–
Cc1ccc(-n2cc(C3CC4=C(O3)C(=O)c3ccccc3C4=O)nn2)cc1 (stereo not given)	112%	95.3%	74%	88%	–	–	–	–	–	–
O=C1C2=C(OC(c3cn(-c4ccc(Cl)c(Cl)c4)nn3)C2)C(=O)c2ccccc21 (stereo not given)	111%	96.6%	78.7%	83.9%	–	–	–	–	–	–
O=C1C2=C(OC(c3cn(-c4ccc([N+](=O)[O-])cc4)nn3)C2)C(=O)c2ccccc21 (stereo not given)	120%	97.4%	63.6%	95.5%	–	–	–	–	–	–
O=C1C(=O)c2ccccc2C2=C1CC(c1cn(-c3ccccc3)nn1)O2 (stereo not given)	110%	87.7%	68%	23.9%	28 µM	Non-Toxic	6.25	Non-Toxic	Non-Toxic	4.48 µM
